The list is not random: actives were taken first. Their share in the collection is about 1.8%.
Dynein cargo inh = blocks dynein driven cargo transport along microtubules | z-score, hits read low | AID 1381 | 220,000 compounds, 0.47% hits | 3617.4 mouse cells, GR-EGFP nuclear translocation imaging; test concentration mostly 20 µM; stimulated with dexamethasone, 1 µM; hits give low values;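 active = plate z-score of nuclear minus cytoplasmic receptor signal below a set negative limit, without overly bright fluorescence or cell loss, cut at about -3.5 in these data, passing the limit was not always enough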;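 note: z-score of nuclear minus cytoplasmic ring GR-EGFP intensity difference per well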
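Medium: Induction medium lacking tetracycline, stripped serum | Probe or stimulus: 1.0 µM final dexamethasone stimulus | Schedule: 48 h induction, then 1 h compound, then 30 min agonist, 37 °C | Signal: Automated 10x imaging of fixed Hoechst-stained cells | Evaluation: Per-cell GR-EGFP intensity, nucleus versus surrounding cytoplasmic ring, well-averaged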
Furin inhibitor = inhibitors of human furin; P09958; purified furin, fluorogenic substrate cleavage; inhibition, % at 20 µM or 30 µM; 220,000 compounds, 0.061% hits; AID 463115; in the data active = inhibition above about 25%
Target sequence (P09958 108-714 limits assumed): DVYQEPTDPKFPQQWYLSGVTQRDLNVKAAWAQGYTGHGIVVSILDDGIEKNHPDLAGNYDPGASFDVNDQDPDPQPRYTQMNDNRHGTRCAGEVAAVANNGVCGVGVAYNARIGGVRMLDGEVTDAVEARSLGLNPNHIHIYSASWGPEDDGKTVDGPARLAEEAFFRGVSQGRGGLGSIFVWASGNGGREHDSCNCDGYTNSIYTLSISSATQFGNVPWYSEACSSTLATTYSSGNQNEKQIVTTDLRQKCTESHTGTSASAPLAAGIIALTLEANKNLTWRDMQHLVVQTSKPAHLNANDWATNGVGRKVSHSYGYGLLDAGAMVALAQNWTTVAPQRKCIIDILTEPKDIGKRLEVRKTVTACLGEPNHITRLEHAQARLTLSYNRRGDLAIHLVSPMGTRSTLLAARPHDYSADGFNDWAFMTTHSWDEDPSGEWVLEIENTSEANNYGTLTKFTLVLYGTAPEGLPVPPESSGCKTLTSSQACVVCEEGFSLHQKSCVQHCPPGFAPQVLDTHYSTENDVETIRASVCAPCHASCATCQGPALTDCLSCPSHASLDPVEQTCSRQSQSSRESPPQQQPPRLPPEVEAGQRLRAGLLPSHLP
Autophagy mod = modulators of autophagy; MEF GFP-LC3 puncta imaging; test concentration mostly 10 µM; calls only at 10 µM (by protocol); 190,000 compounds, 0.98% hits; AID 463193;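 active = percentage of spot-positive cells more than 3 SD above its plate mean, without a fluorescence outlier flag or 80% toxicity; inconclusive = no clear call, values can overlap the other calls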;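 note: spot-positive cell cutoff set from DMSO-treated cells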
TNF death inh = TNF-alpha cell death inhibition in Jurkat FADD-/- cells; 220,000 compounds, 0.068% hits; AID 463075; Jurkat FADD-/- TNF necroptosis rescue, ATP luminescence, 24 h; 0 = TNF only, 100 = no-TNF cells; activation (protection from cell death), % at 10 µM;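 active = activation, meaning protection from cell death, of at least 50% relative to plate controls; inactive = activation below 50%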;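 note: necroptosis triggered by 40 ng/mL TNF-alpha added together with compound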
zVAD death inh = blocks zVAD induced death of L929 cells | L929 zVAD necroptosis rescue, ATP luminescence, 24 h; with zVAD 60 µM | viability rescue, % at 10 µM | 220,000 compounds, 0.38% hits | AID 1377;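 active = activation, scaled between plate controls, above about 75%, limit read from the data; inactive = activation under that limit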;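 note: 0% = zVAD with DMSO and 100% = DMSO alone without zVAD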
HSV augment = increases HSV replication in cells | maximum fold increase | 220,000 compounds, 0.005% hits | HSV replication augmentation in cells, fold increase; in the data active = maximum fold increase above about 1.5; inconclusive = no clear call, values can overlap the other calls; tested in PC3 cells
* hit, by the source's call; i = inactive; ? = inconclusive; . = no result shown; + = active, no number.

SMILES	Dynein cargo inh	Furin inhibitor	Autophagy mod	TNF death inh	zVAD death inh	HSV augment
COc1cc(NC(=O)CN(C)C2CCCCC2)c(C)cc1[N+](=O)[O-]	-0.039	-5	i	4	4	i
CC(C)N(Cc1cc2ccccc2[nH]c1=O)C(=O)C1CCCCC1	-0.4	-26	+	-1	1	i
Cc1ccc(-c2csc3nc4c5ccccc5c(NCCCN(C)C)nn4c(=O)c23)cc1	-6	-42	+	-17	-5	i
COc1ccc(-c2cc(=O)c3c(O)c(OC)c(O)cc3o2)cc1	-0.28	-25	i	-4	1	i
CCS(=O)(=O)N1Cc2ccccc2CC1C(=O)Nc1ncc(C)s1 (stereo not given)	0.79	-9	+	1	1	i
CCCCCCc1cc2cc(C(=O)Nc3cccc(OC)c3)c(=O)oc2cc1O	0.025	-2	i	-2	5	i
O=c1oc2ccccc2cc1-c1nc2c(s1)CCc1ccccc1-2	-2.6	-14	+	1	1	i
CCCCCOc1ccc(Br)cc1/C(C)=N/NC1=NCCN1	-1	-13	+	-17	-1	.
COc1ccc(CNC(=O)C(C#N)c2nc3ccccc3nc2N2CCCC2)cc1 (stereo not given)	1.7	-5	+	-1	0	i
CCOc1ccc2nc(N3CCCC(C(=O)NCCCN4CCOCC4)C3)sc2c1 (stereo not given)	0.73	-19	+	-1	0	i
O=C(COC(=O)c1ccc2c(=O)n3c(nc2c1)CCC3)NC1CCS(=O)(=O)C1 (stereo not given)	0.17	-16	i	0	3	i
COc1ccc(CNC(=O)C/C(C)=N/NC(=O)C(c2ccccc2)c2ccccc2)cc1	-1	-15	i	25	91*	i
O=C(CC1C(=O)NCCN1C(=O)Nc1ccc(Cl)cc1)Nc1ccc(F)cc1 (stereo not given)	-0.09	0	+	3	-1	i
Cc1cccc(NC2=C/C(=N/S(=O)(=O)c3cccs3)c3ccccc3C2=O)c1	-0.34	-20	i	-14	1	.
O=C(Cc1cccs1)N1CCN=C1SCc1ccccc1Cl	-1.3	-6	i	4	12	i
O=C(Cc1ccccc1)N/N=C/c1ccc(-c2ccc([N+](=O)[O-])cc2)o1	-0.036	-10	+	2	0	i
N=c1c2c(-c3ccccc3)c(-c3ccccc3)n(Cc3ccccc3)c2ncn1CCO	1.8	-14	+	-8	0	i
CCCCN1/C(=C/c2ccc3ccccc3[n+]2CC)Sc2ccccc21	0.13	-2	+	-4	2	.
Cc1cc(N2CCN(C)CC2)nc2ccc(NC(=S)NCCN3CCc4ccccc4C3)cc12	1.7	-13	+	-4	-1	i
Cc1cc(-c2nnc(CSc3nnc(NC(=O)c4ccc(C(C)(C)C)cc4)s3)o2)ccc1[N+](=O)[O-]	-0.16	-17	.	2	0	i
COc1ccccc1NC(=O)N1CCC(c2nc3cc(C)c(C)cc3[nH]2)CC1	-0.2	-7	+	-18	-1	i
CC(/C=C/c1ccccc1)=N/NC(=O)c1cnccn1	-0.16	27*	i	0	0	i
COC(=O)[C@@]1(Cc2ccccc2)[C@H]2c3cc(C(=O)N4CCCC4)n(CCSCCO)c3C[C@H]2CN1C(=O)c1ccccc1	-0.067	-9	+	-1	-1	.
COC1CCN(Cc2cn(Cc3ccccc3)nc2-c2cc3ccccc3o2)CC1	0.75	-18	+	4	1	i
CCOC(=O)/C(C#N)=C/c1cc2ccccc2nc1Cl	0.00014	-12	i	-16	1	i
SMILES	Dynein cargo inh	Furin inhibitor	Autophagy mod	TNF death inh	zVAD death inh	HSV augment
Cc1ccnc(NC(=O)CSc2cc(=O)n(C)c3ccccc23)c1	-0.35	-10	+	15	74	i
Cc1cc(N2CCN(c3nc(N4CCOCC4)nc4ccccc34)CC2)c2ccccc2n1	-0.48	-11	+	1	-1	.
CCSc1ncnc2sc(C)c(C)c12	0.026	-16	+	1	-1	i
CCOc1ccc(N2C(=O)CC(Sc3nnnn3-c3ccccc3)C2=O)cc1 (stereo not given)	-3.2	-23	+	-1	-1	i
Cc1cc(NC(=O)NC(=O)c2cccc(OC(F)(F)C(F)F)c2)n[nH]1	-1.1	-17	i	2	0	i
CCOc1ccc(-c2nnn(CC(=O)NCc3ccccc3)n2)cc1	-0.1	-22	i	-5	1	i
CN1CCN(C(=O)C2CCC(CNS(=O)(=O)c3cccc4cccnc34)CC2)CC1 (stereo not given)	0.86	-25	i	1	1	i
O=C(c1ccc(N2CCCCC2)c([N+](=O)[O-])c1)N1CCOCC1	-0.27	-12	i	-2	0	i
CCc1ccc(-c2nc(SCC(=O)N3CCOCC3)n[nH]2)cc1	-0.22	-25	i	-1	3	i
COc1cc(CCC(=O)N2CCN(c3ncccn3)CC2)cc(OC)c1OC	-0.21	-8	i	0	0	i
Oc1cc(NCc2cccnc2)ccc1-c1nc2ccccc2o1	-0.55	-17	+	2	1	i
Cc1ccc(CN(c2ccc(C(=O)NCC3CCCO3)cc2)S(C)(=O)=O)cc1 (stereo not given)	-0.82	-12	i	1	0	i
CC1(C)S[C@@H]2C(C(=O)OCc3ccccc3)NC(=O)N2C1C(=O)OCc1ccccc1 (stereo not given in full)	.	.	.	.	.	i
CCOC(=O)C1(CCc2ccccc2)CCN(C(=O)c2cc(C)nc(C)n2)CC1	3.2	-19	i	1	0	i
CCN(CC)CCNC(=O)c1cc2c(-c3ccc(Cl)cc3)nn(C)c2s1	-0.82	-51	+	0	61	i
COc1cc(C=O)ccc1Oc1nc(Nc2ccc(F)cc2F)nc(N2CCOCC2)n1	1.3	1	i	-1	0	i
Cc1cccc(CN2C(=O)c3ccccc3Sc3ccc(C(=O)NCCN4CCOCC4)cc32)c1	-0.099	-29	i	0	1	i
COc1ccc(CCNC(=O)CCNS(=O)(=O)c2cccc(Cl)c2)cc1OC	2.8	-20	i	0	0	i
CC(=O)N(CC1CCCO1)c1nnc(-c2cnccn2)s1 (stereo not given)	-0.71	-1	i	76*	0	i
CCCCCCNc1nc(Cl)nc(NC(C)(C)CO)n1	-0.24	-9	.	5	3	i
COCCNC(=O)CN(C(=O)Cn1nnc2ccccc21)c1cccc(C)c1C	-0.34	-9	i	1	2	i
c1ccc(-n2nnc(-c3cccnc3)n2)cc1	-0.3	-35	i	0	2	i
Cc1ccc(NC(=O)CSc2nnc(/N=C/N(C)C)s2)cc1	1.6	-14	i	0	0	i

High-throughput results deposited in PubChem BioAssay by several laboratories.
